According to paper PMC8867396 (Nature, 2021):
Like-named read-outs stand apart in the source and are kept apart here.

Columns and labels:
SNI mice = test: Spared nerve injury; format: in vivo; conditions: for anti-allodynic effect, mechanical thresholds versus vehicle: systemic (subcutaneous) administration to SNI mice
Procedure, shortened: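 Spared nerve injury under isoflurane: two sciatic branches ligated and transected, sural nerve intact; mice tested 7–14 days later. Test compound (10, 20 or 30 mg/kg) or vehicle (saline, cyclodextrin, kolliphor) given subcutaneously, random assignment. Hindpaw von Frey thresholds by up-down method at 1, 24, 48 h. Thresholds normalized to each mouse's post-SNI baseline; n = 5–10; ANOVA with Dunnett's test.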

[1] = Pharmacokinetics in male CD-1 mice, plasma and brain; format: in vivo; conditions: 10 mg/kg subcutaneous
human σ2 receptor = human σ2 receptor (Homo sapiens, UniProt Q5BJF2); test: Competition binding of [3H]-DTG in Expi293 membranes expressing σ2 receptor; conditions: for Selectivity (σ1/σ2): ratio of σ1 Ki to σ2 Ki
Chain of human σ2 receptor (Q5BJF2 whole entry): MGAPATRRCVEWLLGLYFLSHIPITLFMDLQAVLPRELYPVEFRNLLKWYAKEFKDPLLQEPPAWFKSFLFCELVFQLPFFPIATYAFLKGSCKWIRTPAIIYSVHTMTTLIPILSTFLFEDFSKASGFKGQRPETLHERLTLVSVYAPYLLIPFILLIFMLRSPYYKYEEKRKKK
Procedure, shortened: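 σ2-expressing Expi293 membranes were made by osmotic lysis (20 mM HEPES pH 7.5, 2 mM MgCl2), spun at 20,000 × g, and kept in 50 mM Tris pH 8.0 at −80 °C. Assay buffer: 50 mM Tris pH 8.0, 0.1% BSA, 10 nM [3H]-DTG and graded competitor; 37 °C, 90 min. 10 μM haloperidol set nonspecific binding. Filtration, scintillation counting; Ki by Cheng-Prusoff using measured probe Kd.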

[2] = tested on: σ2 mutants (His21, Gln77); test: Competition binding in σ2 receptor mutants disrupting water coordination; design: species or system human
Procedure, shortened: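 Expi293 membranes carrying wild-type or mutant σ2 (lysed osmotically in 20 mM HEPES pH 7.5, 2 mM MgCl2; pellet at 20,000 × g), in 50 mM Tris pH 8.0, 0.1% BSA, with 10 nM [3H]-DTG and graded competitor. Incubated 37 °C, 90 min, shaking. Filtered on PEI-soaked glass fibre, scintillation counted. Nonspecific binding with 10 μM haloperidol. Ki by Cheng-Prusoff; three technical replicates, mean ± SEM.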

mice = test: Rotarod; format: in vivo; conditions: 1 hour or 24 hours post-injection; Z1665845742 10 mg/kg, Z4857158944 20 mg/kg, Z4446724338 10 mg/kg
σ1 receptor = σ1 receptor (Homo sapiens, UniProt Q99720); test: Competition binding versus σ1 receptor; conditions: read-out: Ki (nM) σ1
Chain of σ1 receptor (Q99720 whole entry, species assumed): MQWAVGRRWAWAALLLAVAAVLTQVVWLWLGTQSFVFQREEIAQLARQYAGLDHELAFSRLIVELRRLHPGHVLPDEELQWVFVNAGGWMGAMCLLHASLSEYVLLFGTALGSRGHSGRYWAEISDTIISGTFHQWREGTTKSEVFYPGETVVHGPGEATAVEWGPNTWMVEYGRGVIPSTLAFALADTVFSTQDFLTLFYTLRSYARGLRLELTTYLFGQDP

[3] = read-out: Ki (nM) σ2, competition with 10 nM [3H]-DTG

Question: With COc1cccc2c1CCCC2CCCN1CCN(C2CCCCC2)CC1 (stereo not shown) [PB28, reference compound] as the molecule, how does the “mice in which anti-allodynic effects were observed” value (SNI mice; systemic injection, 30 mg/kg) read?
Answer: The value was 60%.

Question: What about the “AUC0→t (AUClast)” value ([1]; brain) of the same molecule?
Answer: The value was 229000 ng·min/mL (g).

Question: What about the “AUC0→∞ (AUCinf_obs)” value ([1]; brain) of the same molecule?
Answer: Its value is 240000 ng·min/mL (g).

Question: What about the Cmax ([1]; brain) of the same molecule?
Answer: The Cmax was 948 ng/mL (g).

Question: And the “Kel (Lambda_z)” value ([1]; brain)?
Answer: Its value is 0.00706 min⁻¹.

Question: What about the “T1/2 (HL_Lambda_z)” value ([1]; brain) of the same molecule?
Answer: The value was 1.64 h.

Question: And the Tmax ([1]; brain)?
Answer: The Tmax was 1 h.

Question: What about the “AUC0→t (AUClast)” value ([1]; plasma) of the same molecule?
Answer: Its value is 8640 ng·min/mL (g).

Question: And the “AUC0→∞ (AUCinf_obs)” value ([1]; plasma)?
Answer: Its value is 45900 ng·min/mL (g).

Question: What about the Cmax ([1]; plasma) of the same molecule?
Answer: Its Cmax is 42 ng/mL (g).

Question: What about the “Kel (Lambda_z)” value ([1]; plasma) of the same molecule?
Answer: Its value is 0.000937 min⁻¹.

Question: What about the “T1/2 (HL_Lambda_z)” value ([1]; plasma) of the same molecule?
Answer: The value was 12.3 h.

Question: And the Tmax ([1]; plasma)?
Answer: Its Tmax is 1 h.

Question: For CCCN1CCC=C(c2cc(-c3ccc(C)cc3)no2)C1 [PD-144418], which “anti-allodynic effect, mechanical thresholds versus vehicle” value (SNI mice) is on record?
Answer: The value was “anti-allodynia”.

Question: What about the “anti-allodynia 24 or 48 hours post-injection” value (SNI mice; tested at 1, 24 and 48 hours after dosing) of the same molecule?
Answer: The value was “not sustained”.

Question: With c1ccc(CCCN2CCC(c3nnc4ccccn34)CC2)cc1 [Z163048780] as the molecule, how does the Ki (human σ2 receptor; read-out: σ2 Ki (affinity)) read?
Answer: Its Ki is greater than 10000 nM.

Question: Which “decrease in σ2 affinity” value (human σ2 receptor; versus parent Z1241145220) does the source give for C1=C(c2c[nH]c3ccccc23)CCN(CCCc2ccccc2)C1 [Z295861754] here?
Answer: The value was 8 fold.

Question: For C1=C(c2c[nH]c3ncccc23)CCN(CCCc2ccccc2)C1 [Z1241145220], which “reduction of affinity on mutation” value ([2]; Gln77 mutant versus wild-type σ2) is on record?
Answer: The value was “about 10 fold”.

Question: What about the “reduction of affinity on mutation” value ([2]; His21 mutant versus wild-type σ2) of the same molecule?
Answer: The value was “about 10 fold”.

Question: And the Ki (human σ2 receptor; read-out: σ2 Ki (affinity))?
Answer: Its Ki is 3.7 nM.

Question: Which “σ2 activity in words” value (human σ2 receptor) does the source give for OC(CCc1ccccc1)CN1CCC(c2nnc3ccccn23)CC1 (stereo not shown) [Z1665798906] here?
Answer: Its value is “σ2 inactive”.

Question: For OC(CCc1ccccc1)CN1CC=C(c2c[nH]c3ncccc23)CC1 (stereo not shown) [Z1665845742], which “anti-allodynic effect, mechanical thresholds versus vehicle” value (SNI mice) is on record?
Answer: The value was “anti-allodynic”.

Question: And the “sedation or motor impairment on the rotarod” value (mice)?
Answer: The value was “No sedation or motor impairment”.

Question: What about the “AUC0→t (AUClast)” value ([1]; brain) of the same molecule?
Answer: Its value is 436000 ng·min/mL (g).

Question: And the “AUC0→∞ (AUCinf_obs)” value ([1]; brain)?
Answer: The value was 509000 ng·min/mL (g).

Question: What about the Cmax ([1]; brain) of the same molecule?
Answer: The Cmax was 3150 ng/mL (g).

Question: And the “Kel (Lambda_z)” value ([1]; brain)?
Answer: The value was 0.000928 min⁻¹.

Question: What about the “T1/2 (HL_Lambda_z)” value ([1]; brain) of the same molecule?
Answer: The value was 12.4 h.

Question: And the Tmax ([1]; brain)?
Answer: The Tmax was 0.333 h.

Question: What about the “AUC0→t (AUClast)” value ([1]; plasma) of the same molecule?
Answer: Its value is 99000 ng·min/mL (g).

Question: And the “AUC0→∞ (AUCinf_obs)” value ([1]; plasma)?
Answer: Its value is 112000 ng·min/mL (g).

Question: And the Cmax ([1]; plasma)?
Answer: Its Cmax is 968 ng/mL (g).

Question: And the “Kel (Lambda_z)” value ([1]; plasma)?
Answer: The value was 0.00374 min⁻¹.

Question: And the “T1/2 (HL_Lambda_z)” value ([1]; plasma)?
Answer: The value was 3.08 h.

Question: And the Tmax ([1]; plasma)?
Answer: The Tmax was 0.333 h.

Question: And the “selectivity for σ2 over σ1” value (human σ2 receptor)?
Answer: Its value is 47 fold.

Question: What about the Ki (human σ2 receptor; read-out: σ2 Ki (affinity)) of the same molecule?
Answer: Its Ki is 5 nM.

Question: What does the source list for N/C(=N\Cc1ccc(F)cc1Br)NCC1CCC1 [ZINC000170908795]?
Answer: Ki (σ1 receptor): 32.7 nM; Selectivity (σ1/σ2) (human σ2 receptor): 4.9; Ki (human σ2 receptor; [3]): 6.7 nM

Question: For Cc1ccc([C@H]2CCN(CC3(O)CCC3)C2)c(C)c1 [ZINC000348332392], which Ki (σ1 receptor) is on record?
Answer: Its Ki is 2.9 nM.

Question: And the “Selectivity (σ1/σ2)” value (human σ2 receptor)?
Answer: The value was 0.1.

Question: What about the Ki (human σ2 receptor; [3]) of the same molecule?
Answer: The Ki was 33.7 nM.

Question: Which Ki (σ1 receptor) does the source give for C[C@@H](c1ccccc1)[C@@H](O)CN1CCC(c2c[nH]c3ncccc23)CC1 [ZINC000450573233] here?
Answer: The Ki was 128 nM.

Question: What about the “Selectivity (σ1/σ2)” value (human σ2 receptor) of the same molecule?
Answer: Its value is 30.

Question: And the Ki (human σ2 receptor; [3])?
Answer: The Ki was 4.3 nM.

Question: For C[C@@H](C(=O)N(C)Cc1cccc(F)c1)N1CC=C(c2c[nH]c3ncccc23)CC1 [ZINC000533478938], which Ki (σ1 receptor) is on record?
Answer: Its Ki is 1470 nM.

Question: And the “Selectivity (σ1/σ2)” value (human σ2 receptor)?
Answer: Its value is 43.

Question: What about the Ki (human σ2 receptor; [3]) of the same molecule?
Answer: Its Ki is 34.5 nM.

Question: For Cc1ccc(CCC2CCN(C(=O)CN3C[C@@H]4CC[C@@H](O)[C@H]4C3)CC2)cc1 [ZINC000544117725], which Ki (σ1 receptor) is on record?
Answer: The Ki was 16.2 nM.

Question: And the “Selectivity (σ1/σ2)” value (human σ2 receptor)?
Answer: Its value is 1.6.

Question: And the Ki (human σ2 receptor; [3])?
Answer: Its Ki is 10 nM.

Question: Which Ki (σ1 receptor) does the source give for CC1CCC(O)(CN2CC(Cc3ccc(F)c(F)c3)C2)CC1 (stereo not shown) [ZINC000548355486] here?
Answer: Its Ki is 4.9 nM.

Question: What about the “Selectivity (σ1/σ2)” value (human σ2 receptor) of the same molecule?
Answer: The value was 2.

Question: What about the Ki (human σ2 receptor; [3]) of the same molecule?
Answer: Its Ki is 2.4 nM.

Question: What does the source list for Cc1ccc(CC2CN(CC3(O)CCSCC3)C2)cc1 [ZINC000656714762]?
Answer: Ki (σ1 receptor): 4.6 nM; Selectivity (σ1/σ2) (human σ2 receptor): 0.1; Ki (human σ2 receptor; [3]): 67.8 nM

Question: With CC(C)(NCc1ccc2c(c1)OCCO2)[C@H](O)c1ccccc1 [ZINC000895657866] as the molecule, how does the Ki (σ1 receptor) read?
Answer: The Ki was 990 nM.

Question: And the “Selectivity (σ1/σ2)” value (human σ2 receptor)?
Answer: The value was 46.

Question: What about the Ki (human σ2 receptor; [3]) of the same molecule?
Answer: The Ki was 21.4 nM.

Question: For O[C@@]1(CNCc2cccc3c2OCC3)CCc2ccccc21 [ZINC000921927365], which Ki (σ1 receptor) is on record?
Answer: The Ki was 1190 nM.

Question: And the “Selectivity (σ1/σ2)” value (human σ2 receptor)?
Answer: The value was 18.

Question: What about the Ki (human σ2 receptor; [3]) of the same molecule?
Answer: The Ki was 67.3 nM.

Question: For CC(C)CCO[C@@H]1CCN(C[C@H]2CC3(CCCCC3)CO2)C1 [ZINC001196519317], which Ki (σ1 receptor) is on record?
Answer: Its Ki is 13.4 nM.

Question: What about the “Selectivity (σ1/σ2)” value (human σ2 receptor) of the same molecule?
Answer: The value was 5.6.

Question: What about the Ki (human σ2 receptor; [3]) of the same molecule?
Answer: The Ki was 2.4 nM.

Question: What does the source list for Fc1c(CN2CCN(C[C@@H]3CCCO3)CC2)ccc(Br)c1Cl [ZINC001237901728]?
Answer: Ki (σ1 receptor): 1.6 nM; Selectivity (σ1/σ2) (human σ2 receptor): 0.1; Ki (human σ2 receptor; [3]): 27 nM

Question: Which results are given for O[C@@H](COCc1ccccc1F)CN1CC(Cc2ccccc2C(F)(F)F)C1 [ZINC001254761628]?
Answer: Ki (σ1 receptor): 53 nM; Selectivity (σ1/σ2) (human σ2 receptor): 11.3; Ki (human σ2 receptor; [3]): 4.7 nM

Question: Which results are given for CC[C@@H](CO)N1CCC(CCc2ccc(F)cc2F)CC1 [ZINC001460312963]?
Answer: Ki (σ1 receptor): 1.7 nM; Selectivity (σ1/σ2) (human σ2 receptor): 0.3; Ki (human σ2 receptor; [3]): 5.2 nM
